Test [1] can be described thus: Inhibition of beta-lactamase AmpC. A digest of the protocol: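 Cuvette assay with 1 nM AmpC β-lactamase and 200 µM nitrocefin, Triton X-100 at either 0.00002 or 0.1%. Compound and enzyme preincubated 5 min, then substrate added to start the reaction.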
Test [2] is described as follows: Inhibition of chymotrypsin in presence of 0.1% Triton X-100. A digest of the protocol: (§1)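 Chymotrypsin (28 nM) preincubated 5 min with inhibitor, then reaction started with 200 µM N-succinyl-Ala-Ala-Pro-Phe p-nitroanilide. In the no-preincubation variant, inhibitor and substrate were mixed first and enzyme was added to start. Progress read at 410 nm.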
The nature of test [3]: Inhibition of chymotrypsin. A digest of the protocol: as §1
Test [4] concerns the target T1, Cruzipain (Trypanosoma cruzi, UniProt P25779). The test can be described thus: Inhibition of cruzain.
Test [5] in a line: Inhibition of beta-lactamase AmpC in presence of 0.1% Triton X-100. A digest of the protocol: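 Cuvette assay with 1 nM AmpC β-lactamase and 200 µM nitrocefin, Triton X-100 at either 0.00002 or 0.1%. Compound and enzyme preincubated 5 min, then substrate added to start the reaction. Nitrocefin hydrolysis read at 482 nm by UV–visible spectrophotometry at room temperature.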

The nature of test [6]: Inhibition of malate dehydrogenase. A digest of the protocol: (§2)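 Malate dehydrogenase (2 nM) incubated 5 min with inhibitor, then reaction started with 200 µM oxaloacetic acid plus 200 µM NADH. In the no-preincubation variant, inhibitor, oxaloacetate and NADH were mixed first and enzyme was added last. NADH consumption followed at 340 nm.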
Test [7] can be described thus: Inhibition of malate dehydrogenase in presence of 0.1% Triton X-100. A digest of the protocol: as §2
The target of test [8] is T1, Cruzipain. In words: Inhibition of cruzain in presence of 0.01% Triton X-100. An outline of the steps:
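Recombinant cruzain (10 nM) in 0.1 M sodium acetate pH 5.5 with 5 mM DTT and 0.01% Triton X-100, substrate 2.5 µM Z-Phe-Arg-AMC. Cleavage read fluorimetrically in 96-well format, excitation 355 nm, emission 460 nm.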

The structures appear in SMILES notation. pIC50: −log10 of the molar value.

T1 sequence (P25779 whole entry): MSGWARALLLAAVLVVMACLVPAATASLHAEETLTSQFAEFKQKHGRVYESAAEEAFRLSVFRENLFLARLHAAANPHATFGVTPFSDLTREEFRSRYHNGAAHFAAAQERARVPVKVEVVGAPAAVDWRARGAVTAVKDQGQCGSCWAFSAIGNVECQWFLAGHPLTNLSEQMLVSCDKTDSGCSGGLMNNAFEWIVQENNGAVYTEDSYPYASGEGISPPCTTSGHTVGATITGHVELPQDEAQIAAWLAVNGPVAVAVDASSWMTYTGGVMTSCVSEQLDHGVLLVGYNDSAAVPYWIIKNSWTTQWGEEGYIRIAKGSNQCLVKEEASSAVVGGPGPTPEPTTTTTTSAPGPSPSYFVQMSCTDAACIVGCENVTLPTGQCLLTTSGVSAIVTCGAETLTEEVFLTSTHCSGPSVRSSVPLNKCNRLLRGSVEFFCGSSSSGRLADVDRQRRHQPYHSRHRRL

As for `Cc1ccc(C)n1C(Cc1ccccc1)C(=O)O` (stereo not drawn), the pIC50 in test [1] is 4.02; in test [2] it was less than 3.22; in test [3], 3.24; on Cruzipain [4], greater than 6.00; in test [5], less than 3.22; in test [6], 4.82. For the same molecule, the pIC50 (in test [7]; at Cruzipain [8]) was less than 3.22 in each case.

Values taken from ChEMBL document CHEMBL1142414, “Comprehensive mechanistic analysis of hits from high-throughput and docking screens against beta-lactamase” (J Med Chem, 2008).
